Experiment [1] has as its system Rattus norvegicus. Description: Progestational activity in 9-day old pregnant bilateral ovariectomized Sprague-Dawley albino rat assessed as viable fetus at 0.055 to 0.11 mg, sc for 3 days beginning 3 hrs prior to overiectomy measured on day 12 in presence of 17beta-estradiol. It is filed as functional, organism-based. The gist of the method: (§1)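 Albino rats (Holtzman), 9 days pregnant and weighing 275–305 g, were used in groups of five. They received subcutaneous steroid in 0.2 mL sesame oil together with 17β-estradiol, 3 h before bilateral ovariectomy. Injections were repeated every 12 h for 3 days. On day 12 the animals were killed, opened by a ventral longitudinal incision, and the intact uteri removed to examine the fetuses.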

The subject of experiment [2] is Rattus norvegicus. Description: Progestational activity in 9-day old pregnant bilateral ovariectomized Sprague-Dawley albino rat assessed as viable fetus at 1 mg, sc for 3 days beginning 3 hrs prior to overiectomy measured on day 12 in presence of 17beta-estradiol. It is filed as functional, organism-based. The gist of the method: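 Groups of five 9-day-pregnant albino rats (275–305 g) received sc injections in 0.2 mL sesame oil together with 17β-estradiol (0.1×10^-3 mg), starting 3 h before bilateral ovariectomy. Injections were repeated every 12 h for 3 days. On day 12 the animals were sacrificed and opened by longitudinal ventral incision, and the intact uteri were removed to examine the fetuses.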

For experiment [3], the target named is 3-alpha-(or 20-beta)-hydroxysteroid dehydrogenase (Streptomyces exfoliatus) (UniProt P19992). Put plainly: Inhibition of 20beta-hydroxy steroid dehydrogenase in Streptomyces hydrogenans assessed as half life of enzyme inactivation at 50 uM. The gist of the method:
(§2)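 20β-Hydroxy steroid dehydrogenase from Streptomyces hydrogenans (4.2×10^-7 M) in 0.05 M phosphate buffer, pH 7.0, with 15% glycerol, was incubated with the bromoacetate steroid at 5×10^-5 M at 25 °C. Remaining activity was followed over time as NADH-dependent cortisone reduction to assess time-dependent, irreversible inactivation. The inactivation half-life was taken from the rate of activity loss.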

Experiment [4] concerns Rattus norvegicus. Description: Termination of pregnancy in intact rat assessed as fetal resorption administered into uterine lumen on day 7 measured on day 14. In kind it is functional, organism-based.
Experiment [5] has as its target 3-alpha-(or 20-beta)-hydroxysteroid dehydrogenase (Streptomyces exfoliatus) (UniProt P19992). Put plainly: Time-dependent inhibition of 20beta-hydroxy steroid dehydrogenase in Streptomyces hydrogenans assessed as inhibition of […] at 50 uM. The gist of the method: as §2
Experiment [6] has the same target. Put plainly: Irreversible inhibition of 20beta-hydroxy steroid dehydrogenase in Streptomyces hydrogenans assessed as inhibition of […] at 50 uM. The gist of the method: as §2
Experiment [7] relates to Rattus norvegicus. Put plainly: Progestational activity in 9-day old pregnant bilateral ovariectomized Sprague-Dawley albino rat assessed as viable fetus at 0.074 to 0.15 mg, sc for 3 days beginning 3 hrs prior to overiectomy measured on day 12 in presence of 17beta-estradiol. It is filed as functional, organism-based. The gist of the method:
as §1

Experiment [8] deals with Rattus norvegicus. Description: Progestational activity in 9-day old pregnant bilateral ovariectomized Sprague-Dawley albino rat assessed as unresorbed fetus at 0.074 mg, sc for 2 days beginning 3 hrs prior to overiectomy measured on day 12 in presence of 17beta-estradiol. It is filed as functional, organism-based. The gist of the method:
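Pregnant albino rats (Holtzman, day 9, 275–305 g) were used in a group of five. They received a subcutaneous steroid/17β-estradiol mixture in 0.2 mL sesame oil 3 h before bilateral ovariectomy and a second injection 12 h later, with nothing given afterwards. On day 12 the rats were sacrificed and autopsied, and the intact uteri removed to score the fetuses.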

Molecules are shown by their SMILES. Calls of active or inactive are those of the source. The calls are words filed in the database; no cut-off is given here.

Chain of 3-alpha-(or 20-beta)-hydroxysteroid dehydrogenase (Streptomyces exfoliatus) (P19992 whole entry): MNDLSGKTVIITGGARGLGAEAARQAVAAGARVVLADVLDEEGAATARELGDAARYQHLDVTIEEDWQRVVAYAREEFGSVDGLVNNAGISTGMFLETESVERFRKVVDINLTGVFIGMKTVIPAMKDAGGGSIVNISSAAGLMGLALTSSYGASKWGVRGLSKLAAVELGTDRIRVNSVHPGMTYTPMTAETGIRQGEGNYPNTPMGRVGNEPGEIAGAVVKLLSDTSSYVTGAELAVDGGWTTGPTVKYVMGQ

As for `CC(=O)O[C@]1(C(C)=O)CC[C@H]2[C@@H]3C[C@H](C)C4=CC(=O)CC[C@]4(C)[C@H]3CC[C@@]21C`, in experiment [1], the result was Active.

For `CC(=O)[C@H]1CC[C@H]2[C@@H]3CCC4=CC(=O)CC[C@]4(C)[C@H]3CC[C@]12C`, the outcome in experiment [2] was Active.

Take `CC(=O)[C@H]1[C@H](OC(=O)CBr)C[C@H]2[C@@H]3CCC4=CC(=O)CC[C@]4(C)[C@H]3CC[C@@]21C`: the T1/2 in experiment [3] was determined as 4 h. Also, the result in experiment [4] was Active.

Consider `CC(=O)[C@@]1(OC(=O)CBr)CC[C@H]2[C@@H]3C[C@H](C)C4=CC(=O)CC[C@]4(C)[C@H]3CC[C@@]21C`, for which the inhibition entry in experiment [5] and in experiment [6] was “Active” in each case. In addition, the T1/2 in experiment [3] was determined as 15 h. Further, the result in experiment [4] was inactive. For the same compound, the result in experiment [7] and in experiment [8] was Active.

Consider `CC(=O)[C@H]1CC[C@H]2[C@@H]3CCC4=CC(=O)CC[C@]4(C)[C@H]3[C@H](OC(=O)CBr)C[C@]12C`, for which the result in experiment [4] was Active.

With `C[C@]12CC[C@H]3[C@@H](CCC4=CC(=O)CC[C@@H]43)[C@@H]1CC[C@@H]2OC(=O)CBr`, in experiment [4], the outcome was Active.

The record behind these values is ChEMBL document CHEMBL3243994, “Synthesis of medroxyprogesterone bromoacetate for affinity labeling” (J Med Chem, 1977).
